These results are taken from ChEMBL document CHEMBL1152398, “Labdane diterpenoid glycosides from Alpinia densespicata and their nitric oxide inhibitory activities in macrophages” (J Nat Prod, 2009).

Data set [1] has as its system RAW264.7. Briefly: Antiinflammatory activity in mouse RAW264.7 cells assessed as inhibition of LPS-induced nitric oxide production after 24 hrs by Griess reagent assay. The class given is functional, cell-based. The following applies: RAW264.7, 24 h. The essentials: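 RAW264.7 murine macrophages grown in DMEM with 10% heat-inactivated FBS at 37 °C, 5% CO2. After 24 h, medium renewed; compounds added at 0, 1, 5, 10 or 20 µg/mL with LPS 1 µg/mL, then 24 h incubation. Supernatant nitrite measured with Griess reagent, absorbance 540 nm. Results given as percent of untreated control. Mean ± SD of three experiments, each in triplicate.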

Data set [2] can be described thus: Cytotoxicity against mouse RAW264.7 cells assessed as cell viability by modified MTT assay. Further details: concentration or dose not given beside the values. Format: cell-based. The following applies: read-out: Activity. The gist of the method: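 RAW264.7 cells after the same LPS (1 µg/mL) and compound (0-20 µg/mL) 24 h exposure used for NO measurement. MTT (5 mg/mL stock in PBS, 10 µL per 100 µL culture) added for 4 h at 37 °C. Formazan dissolved in DMSO and read at 550 nm. Untreated cells taken as 100% viability.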

Data set [3] has as its system Daoy. Briefly: Cytotoxicity against human DaOY cells at 20 uM by modified MTT assay. The class given is functional, cell-based.
Data set [4] has as its system KB. Briefly: Cytotoxicity against human KB cells at 20 uM by modified MTT assay. Format: functional, cell-based.
For data set [5], the system named is HeLa. Briefly: Cytotoxicity against human HeLa cells at 20 uM by modified MTT assay. The class given is functional, cell-based.
Data set [6] has as its system WiDr. As to the kind of experiment: Cytotoxicity against human WiDr cells at 20 uM by modified MTT assay. The class given is functional, cell-based.
Data set [7] relates to Radical scavenging activity. As to the kind of experiment: Antioxidant activity assessed as DPPH radical scavenging activity after 30 mins by ELISA. The class given is functional. The essentials:
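Sample (200-3.125 µg/mL) or quercetin (25-3.125 µg/mL), 120 µL, mixed with 30 µL of 0.75 mM DPPH in methanol. Shaken in the dark at room temperature for 30 min, then absorbance read at 517 nm. Methanol in place of sample served as negative control. ED50 is the concentration giving 50% reduction of DPPH radicals.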

Calls of active or inactive are those of the source. The rule behind the calls is not given here.

Turning to `C[C@@H]1O[C@@H](O[C@H]2[C@H](Oc3c(-c4ccc(O)c(O)c4)oc4cc(O)cc(O)c4c3=O)O[C@@H](C)[C@H](O)[C@H]2O)[C@H](O)[C@H](O)[C@H]1O`, in data set [1], the IC50 amounted to 32.9 µM. In addition, the viability in data set [2] was greater than 80%. Also, the result in data set [3], in data set [4], in data set [5] and in data set [6] was inactive. In data set [7], the ED50 came to 16.6 µM.
As to `C[C@@H]1O[C@@H](O[C@H]2C(Oc3c(-c4ccc(O)cc4)oc4cc(O)cc(O)c4c3=O)O[C@@H](C)[C@H](O)[C@H]2O)[C@H](O)[C@H](O)[C@H]1O` (stereo partly specified), the IC50 in data set [1] was 40.1 µM. In addition, in data set [2], the viability was greater than 80%. The result in data set [3], in data set [4], in data set [5] and in data set [6] was inactive.
Regarding `O=c1c(O)c(-c2ccc(O)cc2O)oc2cc(O[C@@H]3O[C@H](CO)[C@@H](O)[C@H](O)[C@H]3O)cc(O)c12`, in data set [1], the IC50 was found to be 39.1 µM. In addition, the viability in data set [2] is greater than 80%. Further, the outcome in data set [3], in data set [4], in data set [5] and in data set [6] was inactive. Moreover, in data set [7], the ED50 was found to be 22.2 µM.
As to `CC1(C)[C@@H](O)CC[C@]2(C)C3=C(CC[C@@H]12)CO[C@H](C1=CCOC1=O)C3`, the IC50 in data set [1] came to 12.2 µM. In addition, the viability in data set [2] was greater than 80%. Besides, the outcome in data set [3], in data set [4], in data set [5] and in data set [6] was inactive.
Consider `C[C@@H]1O[C@@H](O[C@H]2[C@H](O[C@H]3CC[C@]4(C)C5=C(CC[C@H]4C3(C)C)CO[C@H](C3=CCOC3=O)C5)O[C@H](CO)[C@@H](O)[C@@H]2O)[C@H](O)[C@H](O)[C@H]1O` [ALPINDENOSIDE A], for which the IC50 in data set [1] worked out at 34.2 µM. In data set [2], the viability was greater than 80%. For the same molecule, the outcome in data set [3], in data set [4], in data set [5] and in data set [6] was inactive. Moreover, the ED50 in data set [7] is greater than 200 µg/mL.
For the molecule `C[C@@H]1O[C@@H](O[C@H]2[C@H](O[C@H]3CC[C@]4(C)C5=C(CC[C@H]4C3(C)C)CO[C@@H](C3=CCOC3=O)C5)O[C@H](CO)[C@@H](O)[C@@H]2O)[C@H](O)[C@H](O)[C@H]1O` [ALPINDENOSIDE B], in data set [1], the IC50 was 49.3 µM. In data set [2], the viability is greater than 80%. The result in data set [3], in data set [4], in data set [5] and in data set [6] was inactive. Besides, the ED50 in data set [7] was greater than 200 µg/mL.
As to `C[C@@H]1O[C@@H](O[C@H]2[C@H](O[C@H]3CC[C@]4(C)[C@@H]5C[C@H](C6=CCOC6=O)OC(O)[C@@H]5CC[C@H]4C3(C)C)O[C@H](CO)[C@@H](O)[C@@H]2O)[C@H](O)[C@H](O)[C@H]1O` (stereo partly specified) [ALPINDENOSIDE C], in data set [1], the IC50 worked out at 38 µM. The viability in data set [2] was greater than 80%. Further, the result in data set [3], in data set [4], in data set [5] and in data set [6] was inactive. The ED50 in data set [7] was greater than 200 µg/mL.
For `CC(=O)OC[C@H]1O[C@@H](O[C@H]2CC[C@]3(C)[C@H]4C[C@H](C5=CCOC5=O)OC(O)[C@@H]4CC[C@H]3C2(C)C)[C@H](O[C@@H]2O[C@@H](C)[C@H](O)[C@@H](O)[C@H]2O)[C@@H](O)[C@@H]1O` (stereo partly specified) [ALPINDENOSIDE D], the IC50 in data set [1] worked out at 30 µM. Moreover, the viability in data set [2] was greater than 80%. Besides, the outcome in data set [3], in data set [4], in data set [5] and in data set [6] was inactive. Further, the ED50 in data set [7] was greater than 200 µg/mL.
In the case of `CC1(C)[C@@H](O)CC[C@]2(C)C3=C(CC[C@@H]12)CO[C@@H](C1=CCOC1=O)C3` [AULACOCARPINOLIDE], the IC50 in data set [1] was 44.6 µM. The viability in data set [2] was greater than 80%. Further, the outcome in data set [3], in data set [4], in data set [5] and in data set [6] was inactive.
For the molecule `C=C(CO)[C@H]1C[C@@H]2[C@@H](CC[C@H]3C(C)(C)[C@@H](O[C@@H]4O[C@H](CO)[C@@H](O)[C@H](O)[C@H]4O[C@@H]4O[C@@H](C)[C@H](O)[C@@H](O)[C@H]4O)CC[C@]23C)[C@H]1O` [NORALPINDENOSIDE A], in data set [1], the IC50 is 31.8 µM. The viability in data set [2] is greater than 80%. The result in data set [3], in data set [4], in data set [5] and in data set [6] was inactive. The ED50 in data set [7] is greater than 200 µg/mL.
Regarding `C=C(C)[C@H]1C[C@@H]2[C@@H](CC[C@H]3C(C)(C)[C@@H](O[C@@H]4O[C@H](CO)[C@@H](O)[C@H](O)[C@H]4O[C@@H]4O[C@@H](C)[C@H](O)[C@@H](O)[C@H]4O)CC[C@]23C)[C@H]1O` [NORALPINDENOSIDE B], in data set [1], the IC50 was 44.3 µM. In data set [2], the viability was greater than 80%. Further, the result in data set [3], in data set [4], in data set [5] and in data set [6] was inactive. Further, the ED50 in data set [7] is greater than 200 µg/mL.
`O=c1c(O)c(-c2ccc(O)c(O)c2)oc2cc(O)cc(O)c12` [QUERCETIN]: the IC50 in data set [1] came out at 9.6 µM. Also, the ED50 in data set [7] worked out at 18 µM.
